# Measurements of several laboratories.
# Each line is one published result; the experiments were not run side by side.
# PADI1: Protein-arginine deiminase type-1 (PADI1, Homo sapiens, UniProt Q9ULC6)
# CDK16: Cyclin-dependent kinase 16 (CDK16, Homo sapiens, UniProt Q00536)
# KDR: Vascular endothelial growth factor receptor 2 (KDR, Homo sapiens, UniProt P35968)
Compound,target,test,system,conditions,quantity,value
CC(C)(C)n1nnc([C@H](CCCNC(=N)CF)NC(=O)c2ccccc2)n1,PADI1,"enzyme activity, inhibitor",,,kinact/KI,26.6 M⁻¹ s⁻¹
Cn1c2c(Cl)c(Cl)ccc2c2cc[nH]c(=O)c21,CDK16,"thermal stability, DSF",,10 µM,ΔTm,0 °C
NS(=O)(=O)c1ccc(Nc2nc(-c3ccc(F)cc3)c3ccccc3n2)cc1,"ATPase family AAA domain-containing protein 2 (ATAD2, Homo sapiens, UniProt Q6PL18)","binding, competition with immobilised ligand",,1 µM,remaining binding,85%
Cn1c2c(c3ccc(Cl)c(Cl)c31)C(C#N)C1(CCNCC1)NC2=O (racemic),CDK16,"thermal stability, DSF",,10 µM,ΔTm,2.6 °C
CC(C)(C)n1nnc([C@H](CCCNC(=N)CCl)NC(=O)c2ccccc2)n1,PADI1,"enzyme activity, inhibitor",,,kinact/KI,52.4 M⁻¹ s⁻¹
COc1ccc(C=NNC(=O)c2sc(Nc3ccccc3)c(C(=O)Nc3ccc(OC)cc3)c2NC(C)=O)cc1,KDR,"enzyme activity, inhibitor",,10 nM,remaining activity,96%
N=C(CF)NCCC[C@H](NC(=O)c1ccccc1C(=O)O)c1nn[nH]n1,PADI1,"enzyme activity, inhibitor",,,kinact/KI,1360 M⁻¹ s⁻¹
NCCCC[C@H](NC(=O)[C@@H]1CCCN1C(=O)[C@@H]1CSSC[C@H](N)C(=O)N[C@@H](Cc2ccc(O)cc2)C(=O)N[C@@H](Cc2ccccc2)C(=O)N[C@@H](CCC(N)=O)C(=O)N[C@@H](CC(N)=O)C(=O)N1)C(=O)NCC(N)=O,"Vasopressin V1a receptor (AVPR1A, Homo sapiens, UniProt P37288)","calcium signal, agonist",CHO-S,,Emax,~100%
Cc1ccc(C(=O)NCc2ccsc2)cc1C#Cc1cn(C(C)C)c2ncnc(N)c12,"[Pyruvate dehydrogenase (acetyl-transferring)] kinase isozyme 2, mitochondrial (PDK2, Homo sapiens, UniProt Q15119)","enzyme activity, inhibitor",,1 µM,activity vs control,91%
Nc1ncnc2occ(-c3ccc(NC(=O)Nc4cc(C(F)(F)F)ccc4F)cc3)c12,"1-phosphatidylinositol 3-phosphate 5-kinase (PIKFYVE, Homo sapiens, UniProt Q9Y2I7)",cell-free assay,,20 µM,remaining signal,19%
COc1ccc(NC(=O)c2c(Nc3ccccc3)sc(C#N)c2NC(=O)CNc2ccc([N+](=O)[O-])cc2)cc1,KDR,"enzyme activity, inhibitor",,100 µM,remaining activity,68.8%
N=C(CCl)NCCC[C@H](NC(=O)c1ccc(-c2ccccc2)cc1)c1nn[nH]n1,PADI1,"enzyme activity, inhibitor",,,kinact/KI,51.7 M⁻¹ s⁻¹
COc1ccc(NC(=O)c2c(Nc3ccccc3)sc(C(=O)NN=Cc3ccc(Cl)cc3)c2NC(C)=O)cc1,KDR,"enzyme activity, inhibitor",,0.1 µM,remaining activity,88.3%
N=C(CCl)NCCC[C@H](NC(=O)c1ccccc1C(=O)O)c1nn[nH]n1,PADI1,"enzyme activity, inhibitor",,,kinact/KI,1370 M⁻¹ s⁻¹
Cn1c2c(Cl)c(Cl)ccc2c2cc(N)[nH]c(=O)c21,CDK16,"thermal stability, DSF",,10 µM,ΔTm,0.3 °C
N=C(CF)NCCC[C@H](NC(=O)c1ccc(-c2ccccc2)cc1)c1nn[nH]n1,PADI1,"enzyme activity, inhibitor",,,kinact/KI,13.7 M⁻¹ s⁻¹
CC[C@H]1OC(=O)[C@H](C)[C@@H](O[C@H]2C[C@@](C)(OC)[C@@H](O)[C@H](C)O2)[C@H](C)[C@@H](O[C@@H]2O[C@H](C)C[C@H](N(C)C)[C@H]2O)[C@](C)(O)C[C@@H](C)C(=O)[C@H](C)[C@@H](O)[C@]1(C)O,"Motilin receptor (MLNR, Homo sapiens, UniProt O43193)","inositol phosphate, agonist, TR-FRET",AD293,,Emax,100%
COc1ccc(NC(=O)c2c(Nc3ccccc3)sc(C(=O)NN=Cc3cc(OC)c(OC)c(OC)c3)c2NC(C)=O)cc1,KDR,"enzyme activity, inhibitor",,10 nM,remaining activity,100%
CN(C)C1CCN(CC#Cc2nn(C3CCCC3)c3nc(NCc4ccccc4)ncc23)C1 (stereo not shown),"cGMP-dependent protein kinase 2 (PRKG2, Homo sapiens, UniProt Q13237)","enzyme activity, inhibitor, FRET",,0.1 µM,inhibition,7%
COc1ccc(NC(=O)c2c(Nc3ccccc3)sc(C#N)c2NC(=O)CNc2ccc(Cl)cc2)cc1,KDR,"enzyme activity, inhibitor",,1 µM,remaining activity,41.1%
Oc1ccc(-c2nc(-c3ccncc3)c(-c3ccc(F)cc3)[nH]2)cc1,"ATPase family AAA domain-containing protein 2, bromodomain (ATAD2, Homo sapiens, UniProt Q6PL18)","thermal stability, DSF",,10 µM,ΔTm,0.05 °C
COc1ccc(NC(=O)c2c(Nc3ccccc3)sc(C#N)c2NC(=O)CNc2ccc(Br)cc2)cc1,KDR,"enzyme activity, inhibitor",,10 nM,remaining activity,93%
CC(=O)NCCc1c[nH]c2ccc(O)cc12,"Sulfotransferase 1C4 (SULT1C4, Homo sapiens, UniProt O75897)","enzyme activity, substrate",,pH 7,Km,45.7 µM
COc1ccc(NC(=O)c2c(Nc3ccccc3)sc(C(=O)NN=Cc3ccc(OC)c(O)c3)c2NC(C)=O)cc1,KDR,"enzyme activity, inhibitor",,10 nM,remaining activity,99%
Cc1ccc(C(=O)Nc2ccc(CN3CCN(C)CC3)c(C(F)(F)F)c2)cc1C#Cc1cnc2cccnn12,"Phosphatidylinositol 4,5-bisphosphate 3-kinase catalytic subunit alpha isoform (PIK3CA, Homo sapiens, UniProt P42336, H1047L)","enzyme activity, inhibitor",,23.5 nM,remaining activity,70%
